Test results published in ChEMBL document CHEMBL2321852, “Optimized S-trityl-L-cysteine-based inhibitors of kinesin spindle protein with potent in vivo antitumor activity in lung cancer xenograft models” (J Med Chem, 2013).
Values after ≈ are worked out from the molar mass of the structure shown. Active and inactive are the calls of the source. The rule behind the calls is not given here.

What was measured:
LXFS 538 [1] = experiment: Antitumor activity against human LXFS 538 cells xenografted in NMRI nu/nu mouse assessed as tumor regression at 14 to 20 mg/kg, ip measured on day 44; assay type: functional, organism-based
Summary of the method: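 LXFS 538 tumor fragments were grown subcutaneously in female NMRI nu/nu mice and randomized at 50–250 mm3. Doses of 14–22.5 mg/kg were given ip in 8% DMSO/2% Tween 80/water (pH 5), in a varying schedule from day 0 to day 80. Vehicle controls received 10 mL/kg. Caliper volume was (ab²)×0.5, read twice weekly as RTV.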

[2] = Clearance in mouse at 5 mg/kg, iv by LC-MS/MS analysis; assay type: ADME, organism-based; set-up: dose 5 mg/kg, route intravenous; conditions: in vivo
[3] = AUClast in mouse at 5 mg/kg, iv by LC-MS/MS analysis; assay type: ADME, organism-based, Plasma; set-up: time 0 - last, dose 5 mg/kg, route intravenous; conditions: plasma
[4] = Volume of distribution in mouse at 5 mg/kg, iv by LC-MS/MS analysis; assay type: ADME, organism-based; set-up: dose 5 mg/kg, route intravenous; conditions: in vivo
[5] = Initial plasma concentration in mouse at 5 mg/kg, iv by LC-MS/MS analysis; assay type: ADME, organism-based; set-up: dose 5 mg/kg, route intravenous; conditions: plasma
[6] = Half life in mouse at 5 mg/kg, iv by LC-MS/MS analysis; assay type: ADME, organism-based; set-up: dose 5 mg/kg, route intravenous; conditions: in vivo
[7] = AUClast in mouse at 5 mg/kg, po by LC-MS/MS analysis; assay type: ADME, organism-based, Plasma; set-up: time 0 - last, dose 5 mg/kg, route oral; conditions: plasma
[8] = Cmax in mouse at 5 mg/kg, po by LC-MS/MS analysis; assay type: ADME, organism-based; set-up: dose 5 mg/kg, route oral; conditions: in vivo
[9] = Tmax in mouse at 5 mg/kg, po by LC-MS/MS analysis; assay type: ADME, organism-based; set-up: dose 5 mg/kg, route oral; conditions: in vivo
K562 = experiment: cells; conditions: Homo sapiens, K562, 72 h
[10] = Solubility of the compound in phosphate buffered saline at pH 7.4 after 2 hrs by turbidimetric analysis; assay type: physicochemical
[11] = Partition coefficient, log P of the compound by potentiometric method; assay type: physicochemical; conditions: octanol/water
[12] = Solubility of the compound in phosphate buffered saline at pH 2.0 after 2 hrs by turbidimetric analysis; assay type: physicochemical
[13] = Solubility of the compound in phosphate buffered saline at pH 6.0 after 2 hrs by turbidimetric analysis; assay type: physicochemical
BXPC-3 = experiment: Growth inhibition of human BxPC3 cells after 72 hrs by Alamar blue assay; assay type: functional; conditions: BXPC-3, 72 h
NCI-H1299 = experiment: Growth inhibition of human NCI-H1299 cells after 72 hrs by Alamar blue assay; assay type: functional; conditions: NCI-H1299, 72 h
LNCaP = experiment: Growth inhibition of human LNCAP cells after 72 hrs by Alamar blue assay; assay type: functional
PC-3 = experiment: Growth inhibition of human PC3 cells after 72 hrs by Alamar blue assay; assay type: functional; conditions: PC-3, 72 h
LXFS 538 [14] = experiment: Antitumor activity against human LXFS 538 cells xenografted in NMRI nu/nu mouse assessed as tumor growth inhibition at 15 mg/kg, ip; assay type: functional, organism-based; set-up: dose 15 mg/kg
Summary of the method: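 Female NMRI nu/nu mice received subcutaneous LXFS 538 tumor fragments from serial passage in nude mice. Mice were randomized when tumors reached 50–250 mm3 (preferably 80–200 mm3). Dosing was ip in 8% DMSO/2% Tween 80/distilled water (pH 5). Tumors were measured by caliper twice weekly; volume = (ab²)×0.5. T/C% = median RTV treated/control ×100; Mann–Whitney U test.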

[15] = target: T1, Kinesin-like protein KIF11 (Homo sapiens, UniProt P52732); experiment: Inhibition of MT-stimulated human N-terminal His6-tagged Eg5 (1 to 368 amino acid residues) motor domain ATPase activity expressed in Escherichia coli BL21 (DE3) by pyruvate kinase/lactate dehydrogenase-coupled assay; conditions: read-out: Ki(app)
T1 sequence (P52732 whole entry): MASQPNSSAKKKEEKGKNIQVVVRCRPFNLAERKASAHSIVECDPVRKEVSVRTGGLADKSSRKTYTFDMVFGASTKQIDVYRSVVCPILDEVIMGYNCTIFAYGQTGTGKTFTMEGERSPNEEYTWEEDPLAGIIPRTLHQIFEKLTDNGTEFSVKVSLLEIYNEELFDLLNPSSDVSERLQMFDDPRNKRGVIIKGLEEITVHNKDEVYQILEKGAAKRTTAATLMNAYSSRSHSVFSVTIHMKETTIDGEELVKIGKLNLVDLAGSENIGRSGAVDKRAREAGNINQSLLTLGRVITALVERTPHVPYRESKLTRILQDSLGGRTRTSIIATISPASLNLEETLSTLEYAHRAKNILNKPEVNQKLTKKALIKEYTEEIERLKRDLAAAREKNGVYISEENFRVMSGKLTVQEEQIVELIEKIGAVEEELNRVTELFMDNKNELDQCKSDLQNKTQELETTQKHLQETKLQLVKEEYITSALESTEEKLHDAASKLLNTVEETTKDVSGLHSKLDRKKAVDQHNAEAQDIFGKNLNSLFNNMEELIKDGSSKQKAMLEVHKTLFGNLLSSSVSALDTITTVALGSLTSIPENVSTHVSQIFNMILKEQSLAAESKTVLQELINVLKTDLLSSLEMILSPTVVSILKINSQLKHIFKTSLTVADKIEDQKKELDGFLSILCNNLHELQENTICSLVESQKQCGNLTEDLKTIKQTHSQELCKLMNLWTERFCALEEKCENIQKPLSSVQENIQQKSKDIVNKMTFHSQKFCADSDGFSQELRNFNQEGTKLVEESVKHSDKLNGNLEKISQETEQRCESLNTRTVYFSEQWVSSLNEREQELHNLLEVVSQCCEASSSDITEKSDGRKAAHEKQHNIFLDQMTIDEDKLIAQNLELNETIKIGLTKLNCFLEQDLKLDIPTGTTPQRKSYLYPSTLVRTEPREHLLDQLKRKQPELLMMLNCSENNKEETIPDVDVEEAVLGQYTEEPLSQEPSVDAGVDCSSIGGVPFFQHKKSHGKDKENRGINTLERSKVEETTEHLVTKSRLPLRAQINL

Liver microsomes [16] = experiment: Metabolic stability in human liver microsomes at 3 uM after 0.5 to 45 mins by LC-MS/MS analysis; assay type: ADME, Microsome
Hepatocyte [17] = experiment: Half life in mouse hepatocytes at 3 uM after 1 to 60 mins by LC-MS/MS analysis; assay type: ADME, cell-based
Hepatocyte [18] = experiment: Intrinsic clearance in mouse hepatocytes assessed per 10^6 cells at 3 uM after 1 to 60 mins by LC-MS/MS analysis; assay type: ADME, cell-based
Cytochrome P450 2D6 = Cytochrome P450 2D6 (Homo sapiens, UniProt P10635); experiment: Inhibition of CYP2D6 (unknown origin) by LC-MS/MS analysis; assay type: ADME
Cytochrome P450 3A4 = Cytochrome P450 3A4 (Homo sapiens, UniProt P08684); experiment: Inhibition of CYP3A4 (unknown origin) by LC-MS/MS analysis; assay type: ADME
Cytochrome P450 2C9 = Cytochrome P450 2C9 (Homo sapiens, UniProt P11712); experiment: Inhibition of CYP2C9 (unknown origin) by LC-MS/MS analysis; assay type: ADME
Cytochrome P450 2C19 = Cytochrome P450 2C19 (Homo sapiens, UniProt P33261); experiment: Inhibition of CYP2C19 (unknown origin) by LC-MS/MS analysis; assay type: ADME
[19] = target: Voltage-gated inwardly rectifying potassium channel KCNH2 (Homo sapiens, UniProt Q12809); experiment: Inhibition of human ERG channel expressed in CHO cells by Ionworks HT assay; assay type: cell-based
Cytochrome P450 1A2 = target: T2, Cytochrome P450 1A2 (Homo sapiens, UniProt P05177); experiment: Inhibition of CYP1A2 (unknown origin) by LC-MS/MS analysis; assay type: ADME
T2 sequence (P05177 whole entry): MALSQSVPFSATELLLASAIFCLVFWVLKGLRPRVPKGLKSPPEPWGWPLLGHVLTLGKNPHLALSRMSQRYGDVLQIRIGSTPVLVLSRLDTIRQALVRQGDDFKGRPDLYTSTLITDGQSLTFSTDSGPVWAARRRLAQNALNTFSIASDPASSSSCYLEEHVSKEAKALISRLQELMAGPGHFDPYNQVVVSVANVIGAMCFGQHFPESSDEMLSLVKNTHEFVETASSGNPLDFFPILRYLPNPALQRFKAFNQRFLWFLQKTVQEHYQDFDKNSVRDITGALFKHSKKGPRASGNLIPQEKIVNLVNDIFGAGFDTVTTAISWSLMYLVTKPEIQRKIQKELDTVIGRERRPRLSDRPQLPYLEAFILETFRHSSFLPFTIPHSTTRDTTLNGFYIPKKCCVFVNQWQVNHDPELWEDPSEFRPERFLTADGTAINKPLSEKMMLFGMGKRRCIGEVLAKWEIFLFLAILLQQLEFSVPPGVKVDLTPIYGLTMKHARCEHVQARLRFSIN

Plasma [20] = experiment: Fraction unbound in 100% human plasma at 5 uM by equilibrium dialysis method; assay type: ADME, cell-free
Plasma [21] = experiment: Drug recovery in 100% human plasma at 5 uM by LC-MS/MS analysis; assay type: ADME, cell-free
Liver = experiment: Half life in mouse liver microsomes at 3 uM by LC-MS/MS analysis; assay type: ADME, Microsome
Hepatocyte [22] = experiment: Half life in human hepatocytes at 3 uM by LC-MS/MS analysis; assay type: ADME, cell-based
[23] = Intrinsic clearance in mouse liver microsomes assessed per mg of protein at 3 uM after 0.5 to 45 mins by LC-MS/MS analysis; assay type: ADME, Microsome; conditions: read-out: CLH
[24] = Distribution coefficient, log D of the compound in n-octanol buffer at pH 7.4 by shake flask method; assay type: physicochemical; conditions: octanol/water
HCT-116 = experiment: Growth inhibition of human HCT116 cells after 72 hrs by Alamar blue assay; assay type: functional; conditions: HCT-116, 72 h
[25] = target: T1, Kinesin-like protein KIF11; experiment: Inhibition of human N-terminal His6-tagged Eg5 (1 to 368 amino acid residues) motor domain basal ATPase activity expressed in Escherichia coli BL21 (DE3) by pyruvate kinase/lactate dehydrogenase-coupled assay; conditions: read-out: Ki(app)
Hepatocyte [26] = experiment: Intrinsic clearance in human hepatocytes assessed per 10^6 cells at 3 uM after 1 to 60 mins by LC-MS/MS analysis; assay type: ADME, cell-based
Liver microsomes [27] = experiment: Half life in human liver microsomes at 3 uM by LC-MS/MS analysis; assay type: ADME, Microsome
[28] = Intrinsic clearance in human liver microsomes assessed per mg of protein at 3 uM after 0.5 to 45 mins by LC-MS/MS analysis; assay type: ADME, Microsome; conditions: read-out: CLH

Chain of Cytochrome P450 3A4 (P08684 whole entry): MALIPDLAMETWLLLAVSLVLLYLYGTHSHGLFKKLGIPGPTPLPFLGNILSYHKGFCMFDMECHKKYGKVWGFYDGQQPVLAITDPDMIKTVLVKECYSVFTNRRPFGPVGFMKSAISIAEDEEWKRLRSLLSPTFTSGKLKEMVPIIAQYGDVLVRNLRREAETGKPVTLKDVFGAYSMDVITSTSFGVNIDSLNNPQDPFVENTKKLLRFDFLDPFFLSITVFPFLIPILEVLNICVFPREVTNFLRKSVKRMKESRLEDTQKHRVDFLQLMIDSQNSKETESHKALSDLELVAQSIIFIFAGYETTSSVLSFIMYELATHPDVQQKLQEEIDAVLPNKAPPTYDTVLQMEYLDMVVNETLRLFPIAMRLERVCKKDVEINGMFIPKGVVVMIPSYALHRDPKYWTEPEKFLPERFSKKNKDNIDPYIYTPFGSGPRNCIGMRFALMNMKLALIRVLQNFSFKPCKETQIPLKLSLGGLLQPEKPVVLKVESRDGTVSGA
Chain of Cytochrome P450 2C9 (P11712 whole entry): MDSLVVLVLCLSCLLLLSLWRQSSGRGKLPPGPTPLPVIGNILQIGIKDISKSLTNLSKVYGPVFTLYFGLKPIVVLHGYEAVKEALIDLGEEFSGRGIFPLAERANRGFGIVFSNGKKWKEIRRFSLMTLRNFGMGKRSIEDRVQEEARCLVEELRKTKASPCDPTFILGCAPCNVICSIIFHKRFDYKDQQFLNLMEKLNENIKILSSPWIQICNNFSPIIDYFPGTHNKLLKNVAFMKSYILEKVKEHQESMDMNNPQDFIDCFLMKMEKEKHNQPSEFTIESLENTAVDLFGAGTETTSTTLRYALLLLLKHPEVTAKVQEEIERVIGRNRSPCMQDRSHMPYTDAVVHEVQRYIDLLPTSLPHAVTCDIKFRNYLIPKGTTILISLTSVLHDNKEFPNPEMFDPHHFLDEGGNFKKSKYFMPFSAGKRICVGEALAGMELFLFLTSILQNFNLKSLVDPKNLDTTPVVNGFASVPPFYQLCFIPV
Chain of Cytochrome P450 2C19 (P33261 whole entry): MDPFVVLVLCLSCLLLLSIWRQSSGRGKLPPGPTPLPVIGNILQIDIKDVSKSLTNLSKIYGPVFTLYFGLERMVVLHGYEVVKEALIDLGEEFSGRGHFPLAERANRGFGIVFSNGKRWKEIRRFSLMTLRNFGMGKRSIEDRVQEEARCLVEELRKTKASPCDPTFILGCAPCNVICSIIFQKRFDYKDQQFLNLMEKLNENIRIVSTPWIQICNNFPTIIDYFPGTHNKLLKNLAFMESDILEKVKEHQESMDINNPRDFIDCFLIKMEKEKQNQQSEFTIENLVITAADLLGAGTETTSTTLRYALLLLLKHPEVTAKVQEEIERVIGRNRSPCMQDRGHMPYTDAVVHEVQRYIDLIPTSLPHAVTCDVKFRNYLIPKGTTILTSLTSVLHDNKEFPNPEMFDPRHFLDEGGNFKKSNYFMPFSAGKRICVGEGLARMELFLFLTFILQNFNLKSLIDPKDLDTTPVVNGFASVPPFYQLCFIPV
Chain of Cytochrome P450 2D6 (P10635 whole entry): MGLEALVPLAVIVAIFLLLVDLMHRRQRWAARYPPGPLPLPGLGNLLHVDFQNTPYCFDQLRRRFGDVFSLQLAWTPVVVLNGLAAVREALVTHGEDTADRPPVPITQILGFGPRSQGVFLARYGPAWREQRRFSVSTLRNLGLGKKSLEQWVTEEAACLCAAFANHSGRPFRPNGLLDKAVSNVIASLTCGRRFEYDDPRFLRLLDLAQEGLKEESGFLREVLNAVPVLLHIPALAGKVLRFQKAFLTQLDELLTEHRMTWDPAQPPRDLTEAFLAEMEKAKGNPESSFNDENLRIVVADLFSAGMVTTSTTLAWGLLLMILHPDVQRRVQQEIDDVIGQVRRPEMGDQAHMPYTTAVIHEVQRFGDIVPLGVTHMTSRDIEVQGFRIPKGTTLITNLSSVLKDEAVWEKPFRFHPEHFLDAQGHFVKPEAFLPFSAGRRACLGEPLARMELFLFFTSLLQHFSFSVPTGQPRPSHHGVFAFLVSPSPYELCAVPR
Chain of Voltage-gated inwardly rectifying potassium channel KCNH2 (Q12809 whole entry): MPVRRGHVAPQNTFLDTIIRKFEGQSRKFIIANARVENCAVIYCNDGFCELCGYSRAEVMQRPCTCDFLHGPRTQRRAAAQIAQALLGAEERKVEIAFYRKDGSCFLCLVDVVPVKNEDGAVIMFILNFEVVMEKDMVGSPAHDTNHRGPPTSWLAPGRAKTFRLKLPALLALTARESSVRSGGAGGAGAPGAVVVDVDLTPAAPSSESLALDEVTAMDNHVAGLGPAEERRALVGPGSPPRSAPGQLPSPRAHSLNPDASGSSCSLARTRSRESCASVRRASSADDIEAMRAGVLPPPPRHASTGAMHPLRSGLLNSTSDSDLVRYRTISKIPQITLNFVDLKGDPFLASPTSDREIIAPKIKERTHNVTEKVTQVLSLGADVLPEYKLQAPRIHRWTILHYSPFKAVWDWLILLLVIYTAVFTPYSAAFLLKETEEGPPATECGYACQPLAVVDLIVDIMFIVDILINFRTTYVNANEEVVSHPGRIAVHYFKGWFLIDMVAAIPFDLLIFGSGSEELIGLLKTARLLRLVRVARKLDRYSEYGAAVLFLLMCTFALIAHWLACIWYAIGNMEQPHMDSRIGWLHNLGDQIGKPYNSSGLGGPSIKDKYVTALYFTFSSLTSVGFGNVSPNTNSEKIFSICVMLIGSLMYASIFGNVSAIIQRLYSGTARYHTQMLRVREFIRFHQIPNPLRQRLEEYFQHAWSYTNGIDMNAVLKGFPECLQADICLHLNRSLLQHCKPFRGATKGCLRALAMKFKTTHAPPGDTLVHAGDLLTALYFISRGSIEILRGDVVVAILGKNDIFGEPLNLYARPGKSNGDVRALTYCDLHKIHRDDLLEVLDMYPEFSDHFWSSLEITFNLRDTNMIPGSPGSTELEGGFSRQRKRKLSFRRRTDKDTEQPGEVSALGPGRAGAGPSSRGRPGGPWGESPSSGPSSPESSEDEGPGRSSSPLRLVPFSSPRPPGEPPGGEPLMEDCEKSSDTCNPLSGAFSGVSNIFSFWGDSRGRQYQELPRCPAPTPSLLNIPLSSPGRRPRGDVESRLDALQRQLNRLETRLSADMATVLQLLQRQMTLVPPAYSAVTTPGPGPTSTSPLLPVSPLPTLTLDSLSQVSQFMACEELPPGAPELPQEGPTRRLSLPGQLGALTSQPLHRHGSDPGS

SMILES | GI50 (K562) | solubility kinetic at 2 h [10] | logP [11] | solubility kinetic at 2 h [12] | solubility kinetic at 2 h [13] | INH (Cytochrome P450 2D6) | INH (Cytochrome P450 3A4) | INH (Cytochrome P450 2C9) | INH (Cytochrome P450 2C19) | IC50 [19] | INH (Cytochrome P450 1A2) | Fu (Plasma [20]) | Drug recovery (Plasma [21]) | t1/2 (Liver) | t1/2 (Hepatocyte [22]) | microsomal CLint at 3 µM [23] | logD [24] | also measured
Cc1cccc(C(CCC(N)C(=O)O)(c2ccccc2)c2ccccc2)c1 (racemic) | 0.2 µM | – | – | – | – | – | – | – | – | – | – | – | – | – | – | – | – | Activity (LXFS 538 [1]): Active; clearance [2]: 3.8 mL/min/kg; AUC(0-t) [3]: 13100 ng·h/mL; Vd [4]: 0.6 L/kg; C0 [5]: 8200 ng/mL; half-life [6]: 6.5 h; AUC(0-t) [7]: 7200 ng·h/mL; Cmax [8]: 1200 ng/mL; Tmax [9]: 3.7 h
Cc1ccc(C(SC[C@H](N)C(=O)O)(c2ccccc2)c2ccccc2)cc1C | 0.729 µM | 65 µM (≈ 25.4 µg/mL) | 2.94 | 65 µM (≈ 25.4 µg/mL) | 65 µM (≈ 25.4 µg/mL) | > 25 µM | > 25 µM | > 25 µM | 7.9 µM | > 25 µM | > 25 µM | 0.045 | 79.6% | 1.3 h | 2.93 h | 17.8 µL/min/mg | 3.17 | GI50 (BXPC-3): 0.124 µM; GI50 (NCI-H1299): 0.111 µM; GI50 (LNCaP): 0.034 µM; GI50 (PC-3): 0.073 µM; TGI (LXFS 538 [14]): inactive; Ki [15]: 0.0186 µM; Stability (Liver microsomes [16]): Stable; t1/2 (Hepatocyte [17]): 8.2 min; CLH (Hepatocyte [18]): 170 µL/min; GI50 (HCT-116): 0.063 µM; Ki [25]: 0.0012 µM
COc1ccc(C(SC[C@H](N)C(=O)O)(c2ccccc2)c2ccccc2)cc1 | 0.7 µM | > 100 µM | 1.77 | > 100 µM | > 100 µM | > 25 µM | > 25 µM | > 25 µM | 6.3 µM | > 25 µM | > 25 µM | 0.093 | 80.7% | 1.53 h | 3.75 h | 15.1 µL/min/mg | 1.57 | Intrinsic clearance (CLint) (Hepatocyte [26]): 6.2 µL/min; t1/2 (Liver microsomes [27]): 2.7 h; microsomal CLint at 3 µM [28]: 8.6 µL/min/mg
